The test system of assay [1] is HeLa. The assay is described as follows: Antiproliferative activity against human HeLa cells after 72 hrs by MTT test. It is filed as functional, cell-based. The method, boiled down:
(§1)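 Cells grown as monolayers in DMEM with 10% FBS, 2 mM L-glutamine, penicillin and streptomycin at 37 °C, 5% CO2. Seeded on day 0 at 1 · 10⁴/mL (HeLa, Hep-2, MiaPaCa-2, SW620), 2 · 10⁴/mL (MCF-7) or 3 · 10⁴/mL (WI 38). Five dilutions (10^-8 to 5 · 10^-6 mol/l), 72 h, MTT read-out. Quadruplicate, three experiments. IC50 by linear regression of percentage growth.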
On the technique in general: Tetrazolium assays rely on reduction of a dye to a coloured formazan, in cell work by metabolically active cells.

Assay [2] relates to WI-38. The assay is described as follows: Antiproliferative activity against human WI38 cells after 72 hrs by MTT test. As to conditions: WI-38, 72 h. The class given is functional, cell-based. In outline:
as §1

For assay [3], the system named is DNA. The assay is described as follows: Binding affinity to calf thymus DNA in aqueous solution at pH 7.0 by thermal denaturation. It is filed as nucleic-acid assay. As to conditions: Bos taurus. The method, boiled down:
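ct-DNA in sodium cacodylate buffer, pH 7.0, I = 0.05 mol dm^-3, concentration taken as phosphate. Compound added at r[compd]/[ct-DNA] = 0.3. Melting followed by absorbance at 260 nm, with ligand absorbance subtracted and curves normalized. Tm taken as the transition midpoint (first derivative or tangent method). ΔTm = Tm(complex) − Tm(free DNA), averaged over at least two runs.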

Assay [4] deals with MIA PaCa-2. Description: Antiproliferative activity against human MiaPaCa2 cells after 72 hrs by MTT test. It is filed as functional, cell-based. As to conditions: MIA PaCa-2, 72 h. The method, boiled down: as §1
Assay [5] has as its system MCF7. Description: Antiproliferative activity against human MCF7 cells after 72 hrs by MTT test. It is filed as functional, cell-based. As to conditions: MCF7, 72 h. The method, boiled down:
as §1

Assay [6] concerns SW-620. Description: Antiproliferative activity against human SW620 cells after 72 hrs by MTT test. It is filed as functional, cell-based. Conditions: SW-620, 72 h. In outline: as §1
In assay [7] the test system is HEp-2. Description: Antiproliferative activity against human Hep2 cells after 72 hrs by MTT test. As to conditions: HEp-2, 72 h. It is filed as functional, cell-based. In outline:
as §1

The source made the active and inactive calls. No cut-off for these calls is given here.

The term IC50 denotes the midpoint of a concentration-inhibition curve. The low end stands for greater potency, the high end for weaker potency. Regarding `NC(=S)N/N=C/c1ccccc1O`, the concentration for half-maximal inhibition (IC50) in assay [1] is no less than 5000 nM; in assay [2] it was no less than 5000 nM; in assay [4], greater than 5000 nM; in assay [5], no less than 5000 nM; in assay [6], greater than 5000 nM; in assay [7] it was no less than 5000 nM. The outcome in assay [3] was inactive.

Turning to `COc1cccc(/C=N/NC(=S)Nc2ccccc2)c1O`, the IC50 in assay [1] stood at 1700 nM; in assay [2] it was 1400 nM; in assay [4] it was 2500 nM; in assay [5] it was 3000 nM; in assay [6] it was 1600 nM; in assay [7] it was 1600 nM.

`Oc1ccccc1/C=N/NC(=S)Nc1ccccc1`: the IC50 was determined as 1500 nM in assay [1]; 1300 nM in assay [2]; 2400 nM in assay [4]; 4000 nM in assay [5]; 2000 nM in assay [6]; 2400 nM in assay [7]. Besides, the outcome in assay [3] was inactive.

`CCN(CC)c1ccc(/C=N/NC(N)=S)c(O)c1`: the IC50 in assay [1] is 2000 nM; in assay [2], 200 nM; in assay [4], greater than 5000 nM; in assay [5], 400 nM; in assay [6], 3000 nM; in assay [7], 900 nM.

`CCN(CC)c1ccc(/C=N/NC(=S)Nc2ccccc2)c(O)c1`: the IC50 in assay [1] turned out to be 700 nM; in assay [2] it was 300 nM; in assay [4] it was 200 nM; in assay [5], 1200 nM; in assay [6], 600 nM; in assay [7], 300 nM. For the same compound, the result in assay [3] was inactive.

For `NC(=S)N/N=C/c1c(O)ccc2ccccc12`, the IC50 in assay [1] was 200 nM; in assay [2] it was no less than 5000 nM; in assay [4], greater than 5000 nM; in assay [5], greater than 5000 nM; in assay [6], 4700 nM; in assay [7], 200 nM.

Values taken from ChEMBL document CHEMBL1157178, “Novel thiosemicarbazone derivatives as potential antitumor agents: Synthesis, physicochemical and structural properties, DNA interactions and antiproliferative activity” (Bioorg Med Chem, 2008).
